How the values were obtained:
[1] = molecular target: GABA-A receptor; anion channel; test: Binding affinity towards benzodiazepine receptor by the displacement of [3H]flunitrazepam from rat brain preparations.
[2] = tested on: Rattus norvegicus; test: Minimum effective dose on oral administration; type: functional; conditions: read-out: MED
Outline: (§1)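 Food-motivated conflict test in trained Lister rats: five alternating 4-min FI30 unpunished and five 3-min FR5 punished components. Dosing po 30 min before testing, first at 50 mg/kg in four rats, then at decreasing doses (20, 10, 5, 2, 1 mg/kg) if active. MED is the dose giving a significant rise in punished responding (Mann-Whitney U).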

[3] = species: Mus musculus; test: Dose of leptazol-inducing tonic seizures in CD-1 mice was determined and represented as ED50; type: functional
[4] = species: Mus musculus; test: Sedative/muscle relaxant effects in male CD-1 mice was assessed with a Ugo Basile rotating drum and the dose causing 50% decrease in time (ED50) was evaluated; type: functional
Outline: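 Rotating drum of 3 cm diameter at 16 rev/min; time on drum recorded 1 h after dosing. Mean for groups of 10 mice expressed as percentage of control group mean.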

[5] = tested on: Rattus norvegicus; test: Compound was tested for conflict antagonism of chlordiazepoxide (CDZP) at 10 mg/kg orally.; type: functional; conditions: po, read-out: MED
Outline: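 Food-motivated conflict test in trained Lister rats: test compound given po with 10 mg/kg po chlordiazepoxide. Effect compared with chlordiazepoxide alone in the same rats in separate assays. Schedule of five alternating 4-min FI30 unpunished and five 3-min FR5 punished components.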

[6] = tested on: Rattus norvegicus; test: Compound was tested for the minimum effective dose (MED) on oral administration; value ranges from 10-50 mg/Kg; type: functional; conditions: read-out: MED; outline: as §1
[7] = species: Mus musculus; test: The dose of leptazol-inducing tonic seizures in CD-1 mice was determined and represented as ED50.; type: functional
[8] = tested on: Rattus norvegicus; test: Compound was tested for the minimum effective dose (MED) on oral administration; value ranges from 1-2 mg/Kg; type: functional; conditions: read-out: MED; outline: as §1
[9] = species: Mus musculus; test: Sedative/muscle relaxant effects in male CD-1 mice was assessed with a Ugo Basile rotating drum and the dose causing 50% decrease in time (ED50) was calculated.; type: functional
Outline: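 Male CD-1 mice, groups of 10, were placed on a rotating drum (3 cm diameter, 16 rev/min) 1 h after dosing and their time on the drum was recorded. The group mean was expressed as a percentage of the control group mean. The dose giving a 50% decrease came from best-fit lines through at least three dose-effect points, with 95% confidence limits by Litchfield and Wilcoxon.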

[10] = tested on: Rattus norvegicus; test: Compound was tested for the minimum effective dose (MED) on oral administration; value ranges from 2-5 mg/Kg; type: functional; conditions: read-out: MED; outline: as §1
[11] = tested on: Mus musculus; test: Intraperitoneal dose of leptazol-inducing tonic seizures in CD-1 mice was determined and represented as ED50; type: functional; conditions: ip

| SMILES | IC50 [1] | minimal effective dose [2] | other results |
| --- | --- | --- | --- |
| C=CCc1c(OC)nc2nc(-c3noc(C)n3)cn2c1C | 560 nM | 10 mg/kg |  |
| COc1nc2nc(-c3noc(C)n3)cn2c2c1CCCC2 [TANIPLON] | 560 nM | 5 mg/kg | ED50 [3]: 55 mg/kg; ED50 [4]: > 100 mg/kg |
| CCc1c(OC)nc2nc(-c3n[nH]c(C)n3)cn2c1C | > 10000 nM | > 50 mg/kg |  |
| C=CCc1c(OC)nc2nc(-c3nnc(C)o3)cn2c1C | 2500 nM | 10 mg/kg |  |
| COc1nc2nc(-c3nnc(C)o3)cn2c2c1CCCC2 | 3200 nM | > 50 mg/kg |  |
| C/C=C/c1c(OC)nc2nc(-c3nnc(C)o3)cn2c1C | > 10000 nM | > 50 mg/kg |  |
| CCc1c(SC)nc2nc(-c3nc(C)cs3)cn2c1C | 80 nM | > 50 mg/kg | minimal effective dose [5]: 50 mg/kg |
| CCc1c(OC)nc2nc(-c3nnc(C(F)(F)F)o3)cn2c1C | > 10000 nM |  | minimal effective dose [6]: 10 mg/kg |
| CCc1c(OC)nc2nc(-c3nc(C)no3)cn2c1C | 630 nM | 5 mg/kg | ED50 [3]: 14 mg/kg; ED50 [4]: > 100 mg/kg |
| CCc1c(OC)nc2nc(-c3noc(C(F)(F)F)n3)cn2c1C |  |  | ED50 [7]: 70 mg/kg; ED50 [4]: > 200 mg/kg; minimal effective dose [8]: 1 mg/kg |
| CCc1c(OC)nc2nc(-c3nnco3)cn2c1C | 10000 nM | > 50 mg/kg |  |
| CCc1c(OC)nc2nc(-c3noc(C)n3)c(Cl)n2c1C | 10000 nM | 10 mg/kg |  |
| CCc1csc(-c2cn3c(C)c(CC)c(OC)nc3n2)n1 | 220 nM | 50 mg/kg | minimal effective dose [5]: 50 mg/kg |
| CCCc1c(OC)nc2nc(-c3nc(C)cs3)cn2c1C | 100 nM | > 50 mg/kg | minimal effective dose [5]: 50 mg/kg |
| CCCc1c(OC)nc2nc(-c3nnc(C)o3)cn2c1C | 7900 nM | 10 mg/kg |  |
| CNC1=Nc2ccc(Cl)cc2C(c2ccccc2)=[N+]([O-])C1 [CHLORDIAZEPOXIDE] |  | 2 mg/kg | ED50 [7]: 1.9 mg/kg; ED50 [9]: 6.8 mg/kg |
| CCc1c(OC)nc2nc(-c3cc(C)[nH]n3)cn2c1C | 5000 nM | > 50 mg/kg |  |
| CCc1c(OC)nc2nc(-c3nnc(C)s3)cn2c1C | > 10000 nM |  | minimal effective dose [10]: 2 mg/kg |

| SMILES | IC50 [1] | minimal effective dose [2] | other results |
| --- | --- | --- | --- |
| CCc1c(OC)nc2nc(-c3nnc(C)o3)cn2c1C |  | 2 mg/kg | ED50 [3]: 20 mg/kg; ED50 [4]: > 200 mg/kg |
| CCc1c(OC)nc2nc(-c3cnco3)cn2c1C | 2500 nM | > 50 mg/kg |  |
| CCc1c(OC)nc2nc(-c3cc(C)no3)cn2c1C | 4500 nM | 50 mg/kg |  |
| CCc1c(OC)nc2nc(-c3noc(C)n3)c(Br)n2c1C | 10000 nM | 10 mg/kg |  |
| COc1nc2nc(-c3nc(C)cs3)cn2c2c1CCCC2 | 22 nM | > 50 mg/kg | minimal effective dose [5]: > 50 mg/kg |
| CCc1c(SC)nc2nc(-c3noc(C)n3)cn2c1C | 160 nM | 2 mg/kg |  |
| CCc1c(OC)nc2nc(-c3nc(C)cs3)cn2c1C | 112 nM | > 50 mg/kg | ED50 [11]: 1.7 mg/kg; minimal effective dose [5]: 10 mg/kg |
| CCCc1nnc(-c2cn3c(C)c(CC)c(OC)nc3n2)o1 | > 10000 nM | 50 mg/kg |  |
| CCc1c(OC)nc2nc(-c3nnc(-c4ccccc4)o3)cn2c1C | > 10000 nM | > 50 mg/kg |  |
| CCc1c(OC)nc2nc(-c3nc(C)c(C)s3)cn2c1C | 2500 nM | > 50 mg/kg | minimal effective dose [5]: > 50 mg/kg |
| CCc1nnc(-c2cn3c(C)c(CC)c(OC)nc3n2)o1 | > 10000 nM | 50 mg/kg |  |
| CCc1c(OC)nc2nc(-c3nc(C(F)(F)F)cs3)cn2c1C | 2000 nM | > 50 mg/kg | minimal effective dose [5]: > 50 mg/kg |
| C=CCc1c(OC)nc2nc(-c3nc(C)cs3)cn2c1C | 100 nM | > 50 mg/kg | minimal effective dose [5]: > 50 mg/kg |
| CCOC(=O)c1csc(-c2cn3c(C)c(CC)c(OC)nc3n2)n1 | 2800 nM | > 50 mg/kg |  |
| CCc1c(OC)nc2nc(-c3noc(C)n3)cn2c1C [FASIPLON] | 500 nM |  | ED50 [3]: 7.4 mg/kg; ED50 [4]: 17 mg/kg; minimal effective dose [10]: 2 mg/kg |
| CCc1c(SC)nc2nc(-c3nnc(C)o3)cn2c1C | 320 nM | 5 mg/kg |  |
| CCc1c(OC)nc2nc(-c3nccs3)cn2c1C | 200 nM |  | minimal effective dose [5]: 10 mg/kg |
| CCCc1c(OC)nc2nc(-c3noc(C)n3)cn2c1C | 1600 nM | 5 mg/kg | ED50 [3]: 13 mg/kg; ED50 [4]: 16.5 mg/kg |
